SMILES strings stand for the structures.

A word on the IC50: it is the concentration that inhibits the measured activity by half.

The target in experiment [1] is Tyrosine-protein kinase Lck (Homo sapiens, UniProt P06239). As to the kind of experiment: Inhibition of p56lck autophosphorylation. The class given is functional.
Experiment [2] is described as follows: (§1) Inhibition of c-erb B-2/HER2/neu receptor. The class given is functional. Put shortly:
(§2)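 HER2/neu immunoprecipitated from SK-BR-3 breast cancer cells (1-2 × 10^6 cells per assay) on plates coated with goat anti-mouse Ig and anti-HER2 mAb (20 μg/mL), blocked with gelatin/glycine. Lysates bound overnight on ice, then washed. Kinase reaction in 25 mM HEPES pH 7.2, 3 mM MnCl2, 20 mM MgCl2, 0.1% NP-40 and 1 µCi [γ-32P]ATP, 20 min at 25 °C. Products run on 7.5% reducing SDS-PAGE; inhibition calculated from densitometric band densities.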

Experiment [3] can be described thus: Inhibition of epidermal growth factor receptor (EGFR) autophosphorylation. The class given is functional.
Experiment [4] in a line: as §1. Put shortly:
as §2

Experiment [5] is described as follows: Inhibition of epidermal growth factor receptor (EGFR).

Sequence of Tyrosine-protein kinase Lck (P06239 whole entry): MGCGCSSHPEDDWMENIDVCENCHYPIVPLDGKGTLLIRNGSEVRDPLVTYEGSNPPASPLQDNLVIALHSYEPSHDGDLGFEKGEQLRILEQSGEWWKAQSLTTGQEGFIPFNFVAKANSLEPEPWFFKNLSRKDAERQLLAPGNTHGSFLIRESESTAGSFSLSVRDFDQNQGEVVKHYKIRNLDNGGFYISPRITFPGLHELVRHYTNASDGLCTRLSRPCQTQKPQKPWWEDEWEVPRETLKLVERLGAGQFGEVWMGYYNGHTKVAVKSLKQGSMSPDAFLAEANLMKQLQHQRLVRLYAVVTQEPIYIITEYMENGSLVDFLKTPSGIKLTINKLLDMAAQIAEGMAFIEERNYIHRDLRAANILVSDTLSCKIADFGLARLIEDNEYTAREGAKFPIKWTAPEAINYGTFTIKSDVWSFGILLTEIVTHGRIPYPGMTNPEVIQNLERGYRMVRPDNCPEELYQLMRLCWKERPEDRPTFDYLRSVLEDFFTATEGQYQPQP

Regarding `O=C(O)c1cc(/C=C/c2cc(O)ccc2O)ccc1O`, the IC50 was 0.06 µM in experiment [1], 0.6 µM in experiment [2] and 2 µM in experiment [3].
For `O=C(O)c1cc(CCc2ccc(O)c(O)c2)ccc1O`, the figures for the IC50 in experiment [1], in experiment [4] and in experiment [5] were 1 µM, 0.6 µM and 12 µM, respectively.
On to `O=C(O)c1cc(/C=C/c2ccc(O)c(O)c2)ccc1O`, for which the half-inhibitory concentration (IC50) in experiment [2] was 0.2 µM; in experiment [3] it was 5 µM.
Take `O=C(O)c1cc(CCc2cc(O)ccc2O)ccc1O`: the 50% inhibitory concentration (IC50) in experiment [1] was 1 µM; in experiment [2], 4 µM; in experiment [3], 20 µM.
As for `O=C(O)c1cc(/N=C/c2cc(O)ccc2O)ccc1O`, the figures for the IC50 in experiment [1], in experiment [2] and in experiment [3] were 85 µM, 70 µM and 9 µM, respectively.
On the same counts, the results for `O=C(O)c1cc(N(Cc2ccccc2O)Cc2cc(O)ccc2O)ccc1O` [LAVENDUSTIN A] are 8 µM, 9 µM and 7 µM.
For the molecule `O=C(O)c1cc(NCc2cc(O)ccc2O)ccc1O` [LAVENDUSTIN C], the results for the IC50 in experiment [1], in experiment [2] and in experiment [3] were 10 µM, 0.9 µM and 4 µM, respectively.
